Key:
Plasmodium falciparum [1] = experiment: Antimalarial activity against chloroquine-resistant Plasmodium falciparum FCB after 72 hrs by SYBR green assay; type: functional, organism-based
Method in brief: (§1)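 Sorbitol-synchronized P. falciparum cultures (>95% rings) at 0.5% parasitemia, 1% hematocrit final, exposed to drug dilutions in complete medium 72 h at 37°C; SYBR Green I added, 1 h at 37°C, fluorescence read at 530 nm (490 nm excitation). Each dilution in triplicate; IC50 averaged over at least two separate assays.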

Plasmodium falciparum [2] = experiment: Selectivity for chloroquine-resistant Plasmodium falciparum K1 over chloroquine-sensitive Plasmodium falciparum NF54 as IC50 ratio by [3H]hypoxanthine uptake; type: functional
Plasmodium falciparum [3] = experiment: Selectivity for chloroquine-resistant Plasmodium falciparum Dd2 over chloroquine-sensitive Plasmodium falciparum HB3 as IC50 ratio by SYBR green assay; type: functional
Plasmodium falciparum [4] = experiment: Selectivity for chloroquine-resistant Plasmodium falciparum FCB over chloroquine-sensitive Plasmodium falciparum GCO3 as IC50 ratio by SYBR green assay; type: functional
Plasmodium falciparum [5] = experiment: Antimalarial activity against chloroquine-resistant Plasmodium falciparum Dd2 after 72 hrs by SYBR green assay; type: functional, organism-based; details: Dd2, 72 h; method in brief: as §1
Plasmodium falciparum [6] = experiment: Antimalarial activity against chloroquine-resistant Plasmodium falciparum K1 by [3H]hypoxanthine uptake; type: functional, organism-based
Plasmodium falciparum [7] = experiment: Antimalarial activity against chloroquine-sensitive Plasmodium falciparum GCO3 after 72 hrs by SYBR green assay; type: functional, organism-based; details: GCO3, 72 h; method in brief: as §1
Plasmodium falciparum [8] = experiment: Antimalarial activity against chloroquine-sensitive Plasmodium falciparum NF54 by [3H]hypoxanthine uptake; type: functional, organism-based
Plasmodium falciparum [9] = experiment: Antimalarial activity against chloroquine-sensitive Plasmodium falciparum HB3 after 72 hrs by SYBR green assay; type: functional, organism-based; details: HB3, 72 h; method in brief: as §1
[10] = Binding affinity to mu dimeric heme in aqueous solution at pH 7.5
Method in brief: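 Hemin first converted to μ-oxo dimer in mild alkaline solution, then titrated to pH 7.5 with Hepes buffer. Heme titrated with increasing drug (0 – 50 μM); absorbance at 402 nm recorded after each addition. Solvent-only titration served as control. Ka derived from ΔAbs402 plots by Scatchard analysis.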

Plasmodium falciparum [11] = experiment: Drug accumulation in digestive vacuole of chloroquine-resistant Plasmodium falciparum assessed as vacuolar accumulation ratio at pH 5.2; type: ADME, organism-based
Method in brief: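 Calculated with the Henderson–Hasselbach equation from compound pKa values, taking cytosolic pH 7.4 and DV pH 5.2 for CQR parasites. Experimental pKa came from titrating 10 mM drug in water with 0.1 M NaOH at room temperature, using second-derivative inflection points, three determinations averaged.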

Plasmodium falciparum [12] = experiment: Drug accumulation in digestive vacuole of chloroquine-sensitive Plasmodium falciparum assessed as vacuolar accumulation ratio at pH 5.6; type: ADME, organism-based
Method in brief: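 Calculated, not measured: Henderson–Hasselbach equation with cytosolic pH 7.4 and digestive vacuole pH 5.6 (CQS), using experimental pKa values.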

[13] = Inhibition of haemozoin formation at pH 5.2 after 18 hrs; type: functional
Method in brief: (§2)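 Cell-free β-hematin formation in 1 mL containing lecithin (2 μg/ml final), hematin (100 μM final), 0.1 M HCl, propionate buffer at stated pH, and drug (0-1000 μM). Triplicates shaken at 37°C for 18 h. Pellets washed with pH 9.0 bicarbonate to remove uncrystallized heme, dried, dissolved in 0.1 M NaOH, and quantified by absorbance at 402 nm against a heme calibration curve.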

[14] = Inhibition of haemozoin formation at pH 5.6 after 18 hrs; type: functional; method in brief: as §2
Plasmodium falciparum [15] = experiment: Selectivity for chloroquine-resistant Plasmodium falciparum Indochina I over chloroquine-sensitive Plasmodium falciparum Haiti 135 as IC50 ratio by [3H]hypoxanthine uptake; type: functional

| Compound | IC50 (Plasmodium falciparum [1]) | Ratio IC50 (Plasmodium falciparum [2]) | Ratio IC50 (Plasmodium falciparum [3]) | Ratio IC50 (Plasmodium falciparum [4]) | IC50 (Plasmodium falciparum [5]) | IC50 (Plasmodium falciparum [6]) | IC50 (Plasmodium falciparum [7]) | IC50 (Plasmodium falciparum [8]) | IC50 (Plasmodium falciparum [9]) | Ka [10] | logKA [10] | Activity (Plasmodium falciparum [11]) | Activity (Plasmodium falciparum [12]) | IC50 [13] | IC50 [14] | Ratio IC50 (Plasmodium falciparum [15]) |
| --- | --- | --- | --- | --- | --- | --- | --- | --- | --- | --- | --- | --- | --- | --- | --- | --- |
| CCNCCCNc1ccnc2cc(Cl)ccc12 | 0.085 µM | 24.3 | 16.4 | 4.25 | 0.115 µM | 0.365 µM | 0.02 µM | 0.015 µM | 0.007 µM |  |  |  |  |  |  |  |
| CCNCCCCCCNc1ccnc2cc(Cl)ccc12 | 0.987 µM |  | 31.3 | 10 | 0.982 µM |  | 0.052 µM |  | 0.019 µM |  |  |  |  |  |  |  |
| CCN(CC)CCCCOc1ccnc2cc(Cl)ccc12 | 1.1 µM |  | 0.404 | 0.663 | 1.18 µM |  | 1.66 µM |  | 2.92 µM | 8.82 ×10⁴ /M | 5 | 190 | 67 | > 1000 µM | > 1000 µM |  |
| CCN(CC)CCCNc1ccnc2cc(Cl)ccc12 | 0.029 µM | 3.33 | 4.33 | 4.14 | 0.026 µM | 0.06 µM | 0.007 µM | 0.018 µM |  |  |  |  |  |  |  | 1.2 |
| CCN(CC)CCCC(C)Nc1ccnc2cc(Cl)ccc12 (stereo unspecified) [CHLOROQUINE] |  |  |  |  |  |  |  |  |  |  |  | 23000 | 3700 | 35 µM | 16 µM |  |
| CCN(CC)CCCCCCOc1ccnc2cc(Cl)ccc12 | 1.19 µM |  | 1.36 | 0.524 | 4.16 µM |  | 2.27 µM |  | 3.06 µM |  |  |  |  |  |  |  |
| CCN(CC)CCSc1ccnc2cc(Cl)ccc12 | 6.02 µM |  | 0.577 | 1.04 | 5.5 µM |  | 5.74 µM |  | 9.53 µM |  |  |  |  |  |  |  |
| CCN(CC)CCCCCNc1ccnc2cc(Cl)ccc12 | 0.509 µM |  | 12.3 | 7.17 | 0.357 µM |  | 0.066 µM |  | 0.029 µM |  |  |  |  |  |  | 9.67 |
| CCN(CC)CCCCCOc1ccnc2cc(Cl)ccc12 | 0.93 µM |  | 0.54 | 0.624 | 1.01 µM |  | 1.49 µM |  | 1.87 µM |  |  |  |  |  |  |  |
| CCN(CC)CCCCCSc1ccnc2cc(Cl)ccc12 | 0.814 µM |  | 0.464 | 0.506 | 1.08 µM |  | 1.61 µM |  | 2.33 µM |  |  |  |  |  |  |  |
| CCNCCCCNc1ccnc2cc(Cl)ccc12 | 0.854 µM |  | 36.1 | 32.8 | 0.649 µM |  | 0.026 µM |  | 0.018 µM |  |  |  |  |  |  |  |
| CCN(CC)CCCOc1ccnc2cc(Cl)ccc12 | 2.33 µM |  | 0.549 | 0.996 | 2.8 µM |  | 2.34 µM |  | 5.1 µM |  |  |  |  |  |  |  |
| CCN(CC)CC(CN(CC)CC)Oc1ccnc2cc(Cl)ccc12 | 3.83 µM |  | 0.866 | 1.7 | 1.29 µM |  | 2.25 µM |  | 1.49 µM |  |  |  |  |  |  |  |
| CCN(CC)CCCCSc1ccnc2cc(Cl)ccc12 | 3.5 µM |  | 0.601 | 0.622 | 4.44 µM |  | 5.63 µM |  | 7.39 µM | 8.22 ×10⁴ /M | 4.9 | 170 | 64 | 216 µM | 155 µM |  |
| CCN(CC)CCCCCCNc1ccnc2cc(Cl)ccc12 | 0.102 µM |  | 0.876 | 6.38 | 0.085 µM |  | 0.016 µM |  | 0.097 µM |  |  |  |  |  |  | 11.2 |
| CCN(CC)CCNc1ccnc2cc(Cl)ccc12 | 0.03 µM | 2.33 | 2 | 2.3 | 0.026 µM |  | 0.013 µM | 0.021 µM | 0.013 µM |  |  |  |  |  |  | 0.714 |
| CCN(CC)CCCCC(CCCCN(CC)CC)Oc1ccnc2cc(Cl)ccc12 | 0.604 µM |  | 4.31 | 13.4 | 0.316 µM |  | 0.045 µM |  | 0.073 µM |  |  |  |  |  |  |  |
| CCN(CC)CCCC(CCCN(CC)CC)Oc1ccnc2cc(Cl)ccc12 | 0.352 µM |  | 4.35 | 4.75 | 0.409 µM |  | 0.074 µM |  | 0.094 µM | 3.47 ×10⁴ /M | 4.5 | 79000 | 5000 | 199 µM | 687 µM |  |
| CCN(CC)CCCCNc1ccnc2cc(Cl)ccc12 | 0.181 µM |  | 16.6 | 3.69 | 0.199 µM |  | 0.049 µM |  | 0.012 µM | 1.65 ×10⁵ /M | 5.2 | 23000 | 3700 | 24 µM | 12 µM | 10.2 |
| CCN(CC)CCOc1ccnc2cc(Cl)ccc12 | 5.08 µM |  | 0.788 | 0.96 | 4.57 µM |  | 5.29 µM |  | 5.8 µM |  |  |  |  |  |  |  |
| CCNCCNc1ccnc2cc(Cl)ccc12 | 0.089 µM | 1.25 | 6.75 | 7.42 | 0.081 µM | 0.133 µM | 0.012 µM | 0.021 µM | 0.012 µM |  |  |  |  |  |  |  |
| CCNCCCCCNc1ccnc2cc(Cl)ccc12 | 1.27 µM |  | 37.4 | 20.5 | 0.786 µM |  | 0.062 µM |  | 0.021 µM |  |  |  |  |  |  |  |
| CCN(CC)CCCSc1ccnc2cc(Cl)ccc12 | 1.61 µM |  | 0.475 | 0.465 | 2.66 µM |  | 3.46 µM |  | 5.6 µM |  |  |  |  |  |  |  |
| CCN(CC)CCCCCCSc1ccnc2cc(Cl)ccc12 | 3.3 µM |  | 0.683 | 0.742 | 4.11 µM |  | 4.45 µM |  | 6.02 µM |  |  |  |  |  |  |  |

— ChEMBL document CHEMBL1150767, “4-N-, 4-S-, and 4-O-chloroquine analogues: influence of side chain length and quinolyl nitrogen pKa on activity vs chloroquine resistant malaria” (J Med Chem, 2008)
